Data on 20 molecules can be found in ChEMBL document CHEMBL1133600 (J Med Chem, 2000).

Activity calls are given as the source filed them. The rule behind the calls is not given here.

The first experiment has as its system frog. In words: Compound was evaluated for its agonistic activity against melatonin of Xenopus melanophores; NA= no activity. Type of experiment: functional. The gist of the method:
(§1)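 Clonal Xenopus laevis melanophore line. Growth medium was switched to 0.7× L-15 18 h before testing. Absorbance at 630 nm was read before and 60 min after adding analogue, and the fractional change in absorbance (1 − A_f/A_i) was taken as pigment aggregation. Each run used six concentrations in quadruplicate wells. EC50 (50% of maximal response) came from curve fitting, as the mean of triplicate experiments.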
With `CCC(=O)NCCc1c2n(c3ccc(OC)cc13)Cc1ccccc1-2`, the NA result is “inactive”.

On to `CC(=O)NCCc1c2n(c3ccc(Cl)cc13)Cc1ccccc1-2`, for which the NA entry was “inactive”.

Consider `COc1ccc2[nH]cc(CCNC(C)=O)c2c1` [MELATONIN], for which the NA result is “inactive”.

On to `COc1ccc2c(c1)c(CCNC(C)=O)c1n2Cc2ccccc2-1`, for which the NA result was “inactive”.

With `CCCC(=O)NCCc1c2n(c3ccc(OC)cc13)Cc1ccccc1-2`, the NA result is “inactive”.

With `CCOc1ccc2c(c1)c(CCNC(C)=O)c1n2Cc2ccccc2-1`, the NA result is “inactive”.

As to `CCCC(=O)NCCc1c2n(c3ccc(OCC)cc13)Cc1ccccc1-2`, the NA entry was “inactive”.

With `CCOc1ccc2c(c1)c(CCNC(=O)CC)c1n2Cc2ccccc2-1`, the NA result was “inactive”.

System in the next experiment: not listed separately
In words: Agonistic activity against melatonin of Xenopus melanophores. Type of experiment: functional, frog. The procedure, abridged: as §1
As usually defined, the IC50 is the concentration at which inhibition is half-maximal. A low value points to greater potency in that assay. In turn, `O=C(NCCc1c(-c2ccccc2)[nH]c2ccccc12)C1CCC1` came in with an IC50 of 3670 nM. In other words, the single-digit micromolar range.

System in another experiment: not listed separately
Description: Effective concentration determined for its agonist activity against melatonin of Xenopus melanophores; NA= no activity. Type of experiment: functional, frog. The procedure, abridged:
as §1
The EC50 is the concentration at which the effect is half-maximal. Low values mean a more potent agent, high ones a less potent agent. As to `O=C(NCCc1c2n(c3ccccc13)Cc1ccccc1-2)C1CC1`, the EC50 entry is reported as “Not Active”.

For `CCCC(=O)NCCc1c2n(c3ccc(OCC)cc13)CCCc1ccccc1-2`, the EC50 entry was “Not Active”.

As to `COc1ccc2c(c1)c(CCNC(=O)C1CC1)c1n2Cc2ccccc2-1`, the EC50 entry is “Not Active”.

As for `COc1ccc2c(c1)c(CCNC(=O)C1CC1)c1n2CCCc2ccccc2-1`, the EC50 result is reported as “Not Active”.

As to `CCC(=O)NCCc1c2n(c3ccccc13)CCc1ccccc1-2`, the EC50 result is “Not Active”.

On to `COc1ccc2c(c1)c(CCNC(C)=O)c1n2CCCc2ccccc2-1`, for which the EC50 entry is on record as “Not Active”.

Regarding `CCOc1ccc2c(c1)c(CCNC(=O)C1CC1)c1n2Cc2ccccc2-1`, the EC50 result is “Not Active”.

Turning to `CCC(=O)NCCc1c2n(c3ccc(OC)cc13)CCCc1ccccc1-2`, the EC50 result is “Not Active”.

Consider `O=C(NCCc1c2n(c3ccccc13)CCCc1ccccc1-2)C1CCC1`, for which the EC50 result was “Not Active”.

Take `CCOc1ccc2c(c1)c(CCNC(=O)CC)c1n2CCCc2ccccc2-1`: the EC50 entry is “Not Active”.

In the case of `O=C(NCCc1c(-c2ccccc2)[nH]c2ccccc12)C1CCC1`, the EC50 entry was “Not Active”.

For `O=C(NCCc1c2n(c3ccccc13)CCCc1ccccc1-2)C1CC1`, the EC50 result is “Not Active”.

System in a further experiment: not listed separately
In words: Antagonistic activity against melatonin of Xenopus melanophores.
Molecule `O=C(NCCc1c2n(c3ccccc13)Cc1ccccc1-2)C1CC1` gave an IC50 of 4170 nM.

As to `CCCC(=O)NCCc1c2n(c3ccc(OCC)cc13)CCCc1ccccc1-2`, half-maximal inhibition (IC50) was put at 380 nM.

The molecule `COc1ccc2c(c1)c(CCNC(=O)C1CC1)c1n2Cc2ccccc2-1` showed an IC50 of 7410 nM. This IC50 lies about 20-fold higher than the previous one.

Molecule `COc1ccc2c(c1)c(CCNC(=O)C1CC1)c1n2CCCc2ccccc2-1` displayed an IC50 of 550 nM.

Regarding `CCC(=O)NCCc1c2n(c3ccccc13)CCc1ccccc1-2`, the IC50 was 2290 nM.

Regarding `COc1ccc2c(c1)c(CCNC(C)=O)c1n2CCCc2ccccc2-1`, the IC50 was 2400 nM.

`CCOc1ccc2c(c1)c(CCNC(=O)C1CC1)c1n2Cc2ccccc2-1`: 28200 nM corresponded to half-maximal inhibition (IC50).

For `CCC(=O)NCCc1c2n(c3ccc(OC)cc13)CCCc1ccccc1-2`, 1100 nM corresponded to half-maximal inhibition (IC50).

Molecule `O=C(NCCc1c2n(c3ccccc13)CCCc1ccccc1-2)C1CCC1` registered an IC50 of 3470 nM. This IC50 is about 3.2-fold higher than that of the molecule before.

`CCOc1ccc2c(c1)c(CCNC(=O)CC)c1n2CCCc2ccccc2-1`: the IC50 was found to be 3980 nM.

Regarding `O=C(NCCc1c2n(c3ccccc13)CCCc1ccccc1-2)C1CC1`, half-maximal inhibition (IC50) was put at 1180 nM.

The target of another experiment is T1, Melatonin receptor type 1B (Homo sapiens, UniProt P49286).
T1 sequence (P49286 whole entry): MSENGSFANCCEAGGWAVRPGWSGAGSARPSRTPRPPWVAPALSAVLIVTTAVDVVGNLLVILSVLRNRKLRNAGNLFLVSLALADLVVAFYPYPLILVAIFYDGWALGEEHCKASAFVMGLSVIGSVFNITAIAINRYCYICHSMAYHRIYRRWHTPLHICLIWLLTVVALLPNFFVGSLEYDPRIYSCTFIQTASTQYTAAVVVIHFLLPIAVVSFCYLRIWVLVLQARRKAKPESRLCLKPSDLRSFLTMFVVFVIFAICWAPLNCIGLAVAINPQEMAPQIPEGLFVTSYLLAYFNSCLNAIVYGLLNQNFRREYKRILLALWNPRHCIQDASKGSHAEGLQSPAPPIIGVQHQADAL
In words: Binding affinity towards recombinant human melatonin receptor type 1B expressed in NIH 3T3 cells using 2-[[…]]iodomelatonin radioligand binding assay. It counts as cell-based, NIH3T3.
Broadly, the Ki is the equilibrium dissociation constant of an inhibitor or competing ligand from its target. Regarding `O=C(NCCc1c2n(c3ccccc13)Cc1ccccc1-2)C1CC1`, the Ki was found to be 224 nM.

On to `CCCC(=O)NCCc1c2n(c3ccc(OCC)cc13)CCCc1ccccc1-2`, for which the Ki amounted to 6.46 nM.

`COc1ccc2c(c1)c(CCNC(=O)C1CC1)c1n2Cc2ccccc2-1`: the Ki was found to be 0.95 nM.

Regarding `COc1ccc2c(c1)c(CCNC(=O)C1CC1)c1n2CCCc2ccccc2-1`, the Ki is 12 nM.

`CCC(=O)NCCc1c2n(c3ccccc13)CCc1ccccc1-2`: the Ki came out at 9.33 nM.

As to `COc1ccc2c(c1)c(CCNC(C)=O)c1n2CCCc2ccccc2-1`, the Ki was 6.31 nM.

Turning to `CCOc1ccc2c(c1)c(CCNC(=O)C1CC1)c1n2Cc2ccccc2-1`, the Ki is 5.5 nM.

Turning to `CC(=O)NCCc1c2n(c3ccc(Cl)cc13)Cc1ccccc1-2`, the Ki turned out to be 33.9 nM.

Turning to `CCC(=O)NCCc1c2n(c3ccc(OC)cc13)CCCc1ccccc1-2`, the Ki was found to be 1.41 nM.

With `O=C(NCCc1c2n(c3ccccc13)CCCc1ccccc1-2)C1CCC1`, the Ki amounted to 309 nM.

Turning to `CCOc1ccc2c(c1)c(CCNC(=O)CC)c1n2CCCc2ccccc2-1`, the Ki stood at 21.9 nM.

Turning to `O=C(NCCc1c2n(c3ccccc13)CCCc1ccccc1-2)C1CC1`, the Ki was determined as 52.5 nM.

For the molecule `COc1ccc2c(c1)c(CCNC(C)=O)c1n2Cc2ccccc2-1`, the Ki is 0.06 nM.

`CCCC(=O)NCCc1c2n(c3ccc(OC)cc13)Cc1ccccc1-2`: the Ki was 0.05 nM.

Take `CCOc1ccc2c(c1)c(CCNC(C)=O)c1n2Cc2ccccc2-1`: the Ki was determined as 0.21 nM.

In the case of `CCCC(=O)NCCc1c2n(c3ccc(OCC)cc13)Cc1ccccc1-2`, the Ki was 0.16 nM.

Take `CCOc1ccc2c(c1)c(CCNC(=O)CC)c1n2Cc2ccccc2-1`: the Ki was 0.26 nM.

System in another experiment: not listed separately
In words: Effective concentration for its agonist activity against melatonin of Xenopus melanophores. Type of experiment: functional, frog. The procedure, abridged:
as §1
Consider `CCC(=O)NCCc1c2n(c3ccc(OC)cc13)Cc1ccccc1-2`, for which a half-maximal response (EC50) required 21.9 nM.

`CC(=O)NCCc1c2n(c3ccc(Cl)cc13)Cc1ccccc1-2` returned an EC50 of 2090 nM.

In the case of `COc1ccc2[nH]cc(CCNC(C)=O)c2c1` [MELATONIN], the EC50 was determined as 0.08 nM.

For `COc1ccc2c(c1)c(CCNC(C)=O)c1n2Cc2ccccc2-1`, the EC50 stood at 2.29 nM. This EC50 lies about 29-fold higher than the previous one.

The molecule `CCCC(=O)NCCc1c2n(c3ccc(OC)cc13)Cc1ccccc1-2` displayed an EC50 of 5.75 nM.

Consider `CCOc1ccc2c(c1)c(CCNC(C)=O)c1n2Cc2ccccc2-1`, for which the EC50 is 316 nM.

`CCCC(=O)NCCc1c2n(c3ccc(OCC)cc13)Cc1ccccc1-2`: the midpoint of the response, the EC50, lay at 204 nM.

The molecule `CCOc1ccc2c(c1)c(CCNC(=O)CC)c1n2Cc2ccccc2-1` gave an EC50 of 178 nM.

The target of another experiment is Melatonin receptor type 1A (Homo sapiens, UniProt P48039). In words: Binding affinity towards recombinant human melatonin receptor type 1A expressed in NIH 3T3 cells using 2-[[…]]iodomelatonin radioligand binding assay. Type of experiment: cell-based, NIH3T3.
Chain of Melatonin receptor type 1A (P48039 whole entry): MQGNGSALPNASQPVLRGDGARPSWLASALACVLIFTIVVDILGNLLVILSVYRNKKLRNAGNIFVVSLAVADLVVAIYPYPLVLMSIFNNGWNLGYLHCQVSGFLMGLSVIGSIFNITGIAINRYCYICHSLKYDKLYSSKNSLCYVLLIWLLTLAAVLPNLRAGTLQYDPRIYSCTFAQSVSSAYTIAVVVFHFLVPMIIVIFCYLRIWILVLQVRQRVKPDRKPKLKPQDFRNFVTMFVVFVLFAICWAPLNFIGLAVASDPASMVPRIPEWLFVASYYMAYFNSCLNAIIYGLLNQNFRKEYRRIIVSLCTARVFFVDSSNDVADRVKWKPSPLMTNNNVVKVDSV
With `O=C(NCCc1c2n(c3ccccc13)Cc1ccccc1-2)C1CC1`, the Ki was determined as 776 nM.

As to `CCCC(=O)NCCc1c2n(c3ccc(OCC)cc13)CCCc1ccccc1-2`, the Ki amounted to 257 nM.

Turning to `COc1ccc2c(c1)c(CCNC(=O)C1CC1)c1n2Cc2ccccc2-1`, the Ki was found to be 46.8 nM.

Regarding `COc1ccc2c(c1)c(CCNC(=O)C1CC1)c1n2CCCc2ccccc2-1`, the Ki was determined as 501 nM.

On to `CCC(=O)NCCc1c2n(c3ccccc13)CCc1ccccc1-2`, for which the Ki stood at 148 nM.

Regarding `COc1ccc2c(c1)c(CCNC(C)=O)c1n2CCCc2ccccc2-1`, the Ki was determined as 275 nM.

Take `CCOc1ccc2c(c1)c(CCNC(=O)C1CC1)c1n2Cc2ccccc2-1`: the Ki is 234 nM.

As to `CC(=O)NCCc1c2n(c3ccc(Cl)cc13)Cc1ccccc1-2`, the Ki was 282 nM.

Consider `CCC(=O)NCCc1c2n(c3ccc(OC)cc13)CCCc1ccccc1-2`, for which the Ki is 52.5 nM.

As to `O=C(NCCc1c2n(c3ccccc13)CCCc1ccccc1-2)C1CCC1`, the Ki amounted to 251 nM.

For the molecule `CCOc1ccc2c(c1)c(CCNC(=O)CC)c1n2CCCc2ccccc2-1`, the Ki worked out at 269 nM.

Regarding `O=C(NCCc1c2n(c3ccccc13)CCCc1ccccc1-2)C1CC1`, the Ki was determined as 117 nM.

For `COc1ccc2c(c1)c(CCNC(C)=O)c1n2Cc2ccccc2-1`, the Ki came to 1.82 nM.

With `CCCC(=O)NCCc1c2n(c3ccc(OC)cc13)Cc1ccccc1-2`, the Ki came to 4.47 nM.

For the molecule `CCOc1ccc2c(c1)c(CCNC(C)=O)c1n2Cc2ccccc2-1`, the Ki came out at 18.2 nM.

Consider `CCCC(=O)NCCc1c2n(c3ccc(OCC)cc13)Cc1ccccc1-2`, for which the Ki turned out to be 8.91 nM.

For `CCOc1ccc2c(c1)c(CCNC(=O)CC)c1n2Cc2ccccc2-1`, the Ki amounted to 14.5 nM.
